These results are taken from ChEMBL document CHEMBL1131222, “Novel thieno[2,3-d][1,3]oxazin-4-ones as inhibitors of human leukocyte elastase” (J Med Chem, 1998).

Molecules are shown by their SMILES. pKi: −log10 of the molar value. A value given as a limit tells only on which side of the number the result lay.

The nature of data set [1]: Alkaline hydrolysis rate (logk-OH). Format: ADME. The settings on record: 50 mM CAPS, pH 10.5 or 11.5, 25 °C. Put shortly: (§1)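 Thienooxazinone loss followed spectrophotometrically at a fixed wavelength (330–355 nm) in 50 mM CAPS, pH 10.5 or 11.5, 25 °C. Final inhibitor concentration 10–25 μM, 5% final DMSO. Curves analysed as first-order reactions. For some compounds at pH 10.5, reverse-phase HPLC aliquots were taken every 3 h over 24 h, with peak areas at 240 nm fitted to a first-order equation.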

Data set [2] in a line: Alkaline hydrolysis rate (k-OH). Format: ADME. Put shortly:
as §1

In data set [3] the target is T1, Neutrophil elastase (Homo sapiens, UniProt P08246).
T1 sequence (P08246 whole entry): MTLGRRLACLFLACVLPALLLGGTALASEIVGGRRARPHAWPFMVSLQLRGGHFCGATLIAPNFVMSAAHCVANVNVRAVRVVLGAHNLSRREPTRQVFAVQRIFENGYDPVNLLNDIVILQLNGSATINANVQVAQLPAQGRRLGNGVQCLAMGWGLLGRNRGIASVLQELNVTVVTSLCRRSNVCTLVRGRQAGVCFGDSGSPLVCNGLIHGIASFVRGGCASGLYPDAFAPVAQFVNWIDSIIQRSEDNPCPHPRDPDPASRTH
As to the kind of experiment: Steady state inhibition constant for Human Leukocyte Elastase inhibition. A digest of the protocol: (§2)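 Progress-curve assay at 25 °C with HLE purified from human leukocytes, in 50 mM sodium phosphate, 500 mM NaCl, pH 7.8. Substrate was MeOSuc-Ala-Ala-Pro-Val-pNA (200 μM final, 405 nm, 30–75 min) or, for a few inhibitors, Suc-Ala-Ala-Pro-Val-AMC (125 μM final, ex 340/em 460 nm, 4–5 min). […] Curves were fitted by slow-binding kinetics (k_obs = k_on'[I] + k_off).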

In data set [4] the target is T1, Neutrophil elastase. As to the kind of experiment: Negative logarithm of steady state constant Ki for enzyme-inhibitor complex Human Leukocyte Elastase inhibition. Put shortly:
as §2

For data set [5], the target named is T2, Neutrophil elastase (Homo sapiens) (UniProt P08246).
T2 sequence (whole entry): T1 sequence (P08246 whole entry)
As to the kind of experiment: Second order rate constant for enzyme-inhibitor complex Human Leukocyte Elastase inhibition was determined. Put shortly: as §2

In data set [6] the target is T2, Neutrophil elastase (Homo sapiens).

Usually pKi stands for the Ki on a negative log10 scale, so that one unit is a factor of ten. Higher therefore signals a small Ki. On to `CCOc1nc2sc(C)c(C)c2c(=O)o1`, for which the “Log kOH-” value in data set [1] is given as 0.45. In data set [2], this compound had a kOH- of 2.82 M⁻¹ s⁻¹. Further, the pKi at Neutrophil elastase [3] and on Neutrophil elastase [4] was 7.97 throughout.

In the case of `CCOc1nc2sc3c(c2c(=O)o1)CCCC3`, the “Log kOH-” value in data set [1] was found to be 0.44. The compound further yielded a kOH- in data set [2] of 2.77 M⁻¹ s⁻¹. In addition, the negative-log Ki (pKi) at Neutrophil elastase [3] and on Neutrophil elastase [4] was 8.87 throughout.

In turn, `CC(C)Nc1nc2sc3c(c2c(=O)o1)CCCC3` came in with a Log kOH- in data set [1] of -0.49. Also, in data set [2], the kOH- was 0.323 M⁻¹ s⁻¹. Further, the pKi at Neutrophil elastase [3] and at Neutrophil elastase [4] was 6.84 in each case.

With `O=c1oc(N2CCOCC2)nc2sc3c(c12)CCCC3`, in data set [1], the Log kOH- is -1.08. This compound returned a kOH- in data set [2] of 0.083 M⁻¹ s⁻¹. Besides, the kon (10e3* M-1 s-1) in data set [5] is under 0.8.

As to `Cc1sc2nc(NC(C)C)oc(=O)c2c1C`, in data set [1], the Log kOH- was -1.14. The compound also displayed a kOH- in data set [2] of 0.073 M⁻¹ s⁻¹. The negative logarithm of the Ki (pKi) on Neutrophil elastase [3] and at Neutrophil elastase [4] was 7.12 throughout. This compound also displayed a kon (10e3* M-1 s-1) in data set [5] of 1.13. The compound also yielded a koff in data set [6] of 0.85.

In the case of `CCCOc1nc2sc3c(c2c(=O)o1)CCCC3`, the “Log kOH-” value in data set [1] was 0.44. In addition, in data set [2], the kOH- turned out to be 2.75 M⁻¹ s⁻¹. The negative-log Ki (pKi) at Neutrophil elastase [3] and at Neutrophil elastase [4] was 8.84 each time.

On to `Cc1sc2nc(N(C)C3CCCCC3)oc(=O)c2c1C`, for which the Log kOH- in data set [1] was -1.11. In data set [2], this compound registered a kOH- of 0.077 M⁻¹ s⁻¹. The Kon (10e3* M-1 s-1) in data set [5] was under 0.8.

Regarding `COC(=O)CSc1nc2sc3c(c2c(=O)o1)CCCC3`, the Log kOH- in data set [1] was -0.04. Moreover, in data set [2], the kOH- was determined as 0.92 M⁻¹ s⁻¹. Besides, the pKi on Neutrophil elastase [3] and at Neutrophil elastase [4] was 7.75 throughout.

On to `CSc1nc2sc3c(c2c(=O)o1)CCCC3`, for which, in data set [1], the “Log kOH-” value stood at 0.21. For the same compound, in data set [2], the kOH- is 1.63 M⁻¹ s⁻¹. Moreover, the negative-log Ki (pKi) on Neutrophil elastase [3] and at Neutrophil elastase [4] was 8.24 each time. This compound also showed a kon (10e3* M-1 s-1) in data set [5] of 272. Besides, the koff in data set [6] was found to be 15.6.

`CCOc1nc2scc(C(C)C)c2c(=O)o1`: the “Log kOH-” value in data set [1] was determined as 0.47. Further, the kOH- in data set [2] turned out to be 2.98 M⁻¹ s⁻¹. The negative-log Ki (pKi) at Neutrophil elastase [3] and on Neutrophil elastase [4] was 8.25 throughout.

For the compound `CSc1nc2sc(C)c(C)c2c(=O)o1`, the “Log kOH-” value in data set [1] came out at 0.22. The kOH- in data set [2] was found to be 1.65 M⁻¹ s⁻¹. Besides, the pKi at Neutrophil elastase [3] and on Neutrophil elastase [4] was 7.46 in each case.

The compound `CCN(CC)c1nc2sc3c(c2c(=O)o1)CCCC3` displayed a Log kOH- in data set [1] of -1.59. The compound also yielded a kOH- in data set [2] of 0.025 M⁻¹ s⁻¹. Moreover, the pKi at Neutrophil elastase [3] and on Neutrophil elastase [4] was 7.79 in each case.

`CCSc1nc2sc3c(c2c(=O)o1)CCCC3` returned a Log kOH- in data set [1] of -0.22. The compound also registered a kOH- in data set [2] of 0.59 M⁻¹ s⁻¹. In addition, the pKi at Neutrophil elastase [3] and at Neutrophil elastase [4] was 8.24 each time.

In data set [1], `O=c1oc(SCc2ccccc2)nc2sc3c(c12)CCCC3` gave a Log kOH- of -0.45. The same compound registered a kOH- in data set [2] of 0.355 M⁻¹ s⁻¹. Further, the negative logarithm of the Ki (pKi) at Neutrophil elastase [3] and at Neutrophil elastase [4] was 6.54 each time.

For `COC(=O)CSc1nc2sc(C)c(C)c2c(=O)o1`, in data set [1], the “Log kOH-” value stood at 0.01. In data set [2], this compound registered a kOH- of 1.03 M⁻¹ s⁻¹. The pKi on Neutrophil elastase [3] and on Neutrophil elastase [4] was 6.62 throughout. Besides, the kon (10e3* M-1 s-1) in data set [5] stood at 0.685. The koff in data set [6] is 1.63.

As for `CCCOc1nc2sc(C)c(C)c2c(=O)o1`, the “Log kOH-” value in data set [1] was found to be 0.39. Besides, the kOH- in data set [2] amounted to 2.48 M⁻¹ s⁻¹. Besides, the negative logarithm of the Ki (pKi) at Neutrophil elastase [3] and on Neutrophil elastase [4] was 8.40 throughout.

Consider `CC(C)COc1nc2sc3c(c2c(=O)o1)CCCC3`, for which the “Log kOH-” value in data set [1] is 0.26. The compound further showed a kOH- in data set [2] of 1.83 M⁻¹ s⁻¹. Moreover, the pKi on Neutrophil elastase [3] and at Neutrophil elastase [4] was 7.29 throughout.

Consider `CCSc1nc2sc(C)c(C)c2c(=O)o1`, for which the “Log kOH-” value in data set [1] turned out to be 0.1. Moreover, the kOH- in data set [2] was found to be 1.27 M⁻¹ s⁻¹. Besides, the negative logarithm of the Ki (pKi) on Neutrophil elastase [3] and at Neutrophil elastase [4] was 8.56 each time.

As to `CCN(CC)c1nc2sc(C)c(C)c2c(=O)o1`, in data set [1], the Log kOH- was -1.63. Also, in data set [2], the kOH- is 0.023 M⁻¹ s⁻¹. The kon (10e3* M-1 s-1) in data set [5] was under 0.6.

For the compound `Cc1sc2nc(SCc3ccccc3)oc(=O)c2c1C`, in data set [1], the Log kOH- was -0.16. The kOH- in data set [2] worked out at 0.69 M⁻¹ s⁻¹. For the same compound, the negative logarithm of the Ki (pKi) at Neutrophil elastase [3] and at Neutrophil elastase [4] was 7.00 in each case.

For `CC(C)Nc1nc2sccc2c(=O)o1`, the Log kOH- in data set [1] is -0.48. This compound registered a kOH- in data set [2] of 0.332 M⁻¹ s⁻¹. For the same compound, the pKi on Neutrophil elastase [3] and at Neutrophil elastase [4] was 7.38 each time.

`Cc1sc2nc(N3CCOCC3)oc(=O)c2c1C`: the Log kOH- in data set [1] is -1.07. Also, in data set [2], the kOH- came out at 0.085 M⁻¹ s⁻¹. The compound also registered a kon (10e3* M-1 s-1) in data set [5] of under 0.6.

Regarding `Cc1sc2nc(OCC(C)C)oc(=O)c2c1C`, the “Log kOH-” value in data set [1] worked out at 0.41. The kOH- in data set [2] amounted to 2.55 M⁻¹ s⁻¹. The values for the pKi on Neutrophil elastase [3] and on Neutrophil elastase [4] were 6.88 and 6.87, respectively.

In data set [5], `CN(c1nc2sc3c(c2c(=O)o1)CCCC3)C1CCCCC1` showed a kon (10e3* M-1 s-1) of under 0.6.
